≈ marks a conversion by molar mass, not a printed value.
Key:
Homo sapiens [1] = species on record: Homo sapiens; test: Selectivity ratio of Ki for human tissue factor/F7a to Ki for human alpha-thrombin
Homo sapiens [2] = species on record: Homo sapiens; test: Selectivity ratio of Ki for human plasmin to Ki for human alpha-thrombin
Plasminogen = Plasminogen (Homo sapiens, UniProt P00747); test: Inhibition of human plasmin using S-2366 as substrate preincubated for 300 secs followed by substrate addition measured after 40 mins
Outline: (§1)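 Human proteases assayed at one substrate concentration with ten inhibitor concentrations at 37 °C, ≤1.3% DMSO, in an enzyme-specific Tris-HCl pH 7.4 buffer. Enzyme and inhibitor preincubated 300 s, then substrate added; absorbance read at 405 nm after 40 min. IC50 converted to Ki by IC50 = Ki(1+S/KM), using KM measured under assay conditions.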

Coagulation factor IX = Coagulation factor IX (Homo sapiens, UniProt P00740); test: Inhibition of human F9a using pefachrome F9a as substrate preincubated for 300 secs followed by substrate addition measured after 40 mins
Serine protease 1 = Serine protease 1 (Homo sapiens, UniProt P07477); test: Inhibition of human trypsin 1 using S-2222 as substrate preincubated for 300 secs followed by substrate addition measured after 40 mins; outline: as §1
Rattus norvegicus = species on record: Rattus norvegicus; test: Antithrombotic activity in rat caval vein thrombosis model assessed as prevention of venous thrombosis; assay type: functional, organism-based
[3] = Intrinsic clearance in Sprague-Dawley rat liver microsomes at 1 umol/L after 7 to 30 mins by LC-MS/MS method; assay type: ADME, Microsome; conditions: read-out: CLH
Cytochrome P450 3A4 = Cytochrome P450 3A4 (Homo sapiens, UniProt P08684); test: Inhibition of human CYP3A4; assay type: ADME
Prothrombin = Prothrombin (Homo sapiens, UniProt P00734); test: Inhibition of human alpha-thrombin using S-2366 as substrate after 40 mins
Plasma = test: Anticoagulant activity in human citrated plasma assessed as concentration required to double activated partial thromboplastin time after 3 mins by coagulation analyser; assay type: functional, cell-free; conditions: 0.05 h
Homo sapiens [4] = species on record: Homo sapiens; test: Selectivity ratio of Ki for human F9a to Ki for human alpha-thrombin
Coagulation factor XI = Coagulation factor XI (Homo sapiens, UniProt P03951); test: Inhibition of human F11a using S-2366 as substrate preincubated for 300 secs followed by substrate addition measured after 40 mins; outline: as §1
Coagulation factor X = Coagulation factor X (Homo sapiens, UniProt P00742); test: Inhibition of human F10a using S-2765 as substrate preincubated for 300 secs followed by substrate addition measured after 40 mins; outline: as §1
Homo sapiens [5] = species on record: Homo sapiens; test: Selectivity ratio of Ki for human F10a to Ki for human alpha-thrombin
[6] = Inhibition of human tissue factor/F7a using spectrozyme as substrate preincubated for 300 secs followed by substrate addition measured after 40 mins; outline: as §1
Homo sapiens [7] = species on record: Homo sapiens; test: Selectivity ratio of Ki for human F11a to Ki for human alpha-thrombin
[8] = target: Thrombin & trypsin (Homo sapiens) (UniProt P00734+P07477+P07478+P35030); test: Selectivity ratio of Ki for human trypsin 1 to Ki for human alpha-thrombin; assay type: protein assay
[9] = rat, isolated protein, 40 min, 4 µM
[10] = Prodrug conversion in human liver microsomes assessed as 3-((3-(2-(2-(Aminomethyl)-5-chlorobenzylamino)-2-oxoethyl)-4-methyl-2-oxo-5,6-dihydropyridin-1(2H)-ylamino)methyl)benzoic acid formation in presence of NADPH; assay type: ADME, Microsome
physchem = conditions: 1-octanol/phosphate buffer, pH 7.4
[11] = Prodrug conversion in human plasma assessed as esterase-mediated metabolite formation after 4 hrs; assay type: ADME, cell-free
[12] = Prodrug conversion in rat hepatocytes assessed as esterase-mediated 3-((3-(2-(2-(Aminomethyl)-5-chlorobenzylamino)-2-oxoethyl)-4-methyl-2-oxo-5,6-dihydropyridin-1(2H)-ylamino)methyl)benzoic acid formation at 4 uM after 40 mins by ultraperformance liquid chromatographic method; assay type: ADME, cell-based
[13] = Efflux ratio of apparent permeability across basolateral to apical over apical to basolateral side in human Caco2 cells at 10 uM after 45 to 120 mins by ultraperformance LC/MS/MS method; conditions: Caco-2
[14] = Apparent permeability across apical to basolateral side in human Caco2 cells at 10 uM after 45 to 120 mins by ultraperformance LC/MS/MS method; conditions: Caco-2
[15] = Solubility of the compound in phosphate buffer at pH 7.4 at 25 degC after 24 hrs by ultraperformance LC/MS/MS method
[16] = Prodrug conversion in human liver microsomes assessed as 3-((3-(2-(2-(Aminomethyl)-5-chlorobenzylamino)-2-oxoethyl)-4-methyl-2-oxo-5,6-dihydropyridin-1(2H)-ylamino)methyl)benzoic acid formation in absence of NADPH; assay type: ADME, Microsome

Plasminogen, sequence (P00747 97-580 limits assumed): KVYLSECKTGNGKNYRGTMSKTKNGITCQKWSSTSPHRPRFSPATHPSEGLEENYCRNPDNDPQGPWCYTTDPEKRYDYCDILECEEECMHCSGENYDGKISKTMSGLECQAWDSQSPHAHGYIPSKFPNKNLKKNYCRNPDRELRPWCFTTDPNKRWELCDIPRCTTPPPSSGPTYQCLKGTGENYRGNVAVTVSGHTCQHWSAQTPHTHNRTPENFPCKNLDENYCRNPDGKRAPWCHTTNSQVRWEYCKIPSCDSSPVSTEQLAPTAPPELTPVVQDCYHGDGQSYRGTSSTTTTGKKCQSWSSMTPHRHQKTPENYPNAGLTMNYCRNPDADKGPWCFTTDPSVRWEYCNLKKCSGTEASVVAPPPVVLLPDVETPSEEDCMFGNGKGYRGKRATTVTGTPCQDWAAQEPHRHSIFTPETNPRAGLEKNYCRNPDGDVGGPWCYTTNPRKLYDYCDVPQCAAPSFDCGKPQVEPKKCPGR
Plasminogen, sequence (P00747 581-810 limits assumed): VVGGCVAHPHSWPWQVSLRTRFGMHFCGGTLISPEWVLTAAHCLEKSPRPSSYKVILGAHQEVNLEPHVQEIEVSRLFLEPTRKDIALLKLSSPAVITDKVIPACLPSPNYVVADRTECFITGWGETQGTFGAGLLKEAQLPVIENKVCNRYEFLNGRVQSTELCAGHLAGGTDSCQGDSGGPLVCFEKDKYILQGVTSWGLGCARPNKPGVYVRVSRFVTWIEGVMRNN
Serine protease 1, sequence (P07477 whole entry): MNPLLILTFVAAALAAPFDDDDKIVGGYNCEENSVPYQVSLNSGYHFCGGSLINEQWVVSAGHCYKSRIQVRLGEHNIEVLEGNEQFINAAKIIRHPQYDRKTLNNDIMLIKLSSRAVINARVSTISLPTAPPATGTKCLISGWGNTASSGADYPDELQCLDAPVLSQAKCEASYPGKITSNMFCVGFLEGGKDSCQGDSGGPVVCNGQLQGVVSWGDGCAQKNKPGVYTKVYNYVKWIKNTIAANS
Cytochrome P450 3A4, sequence (P08684 whole entry): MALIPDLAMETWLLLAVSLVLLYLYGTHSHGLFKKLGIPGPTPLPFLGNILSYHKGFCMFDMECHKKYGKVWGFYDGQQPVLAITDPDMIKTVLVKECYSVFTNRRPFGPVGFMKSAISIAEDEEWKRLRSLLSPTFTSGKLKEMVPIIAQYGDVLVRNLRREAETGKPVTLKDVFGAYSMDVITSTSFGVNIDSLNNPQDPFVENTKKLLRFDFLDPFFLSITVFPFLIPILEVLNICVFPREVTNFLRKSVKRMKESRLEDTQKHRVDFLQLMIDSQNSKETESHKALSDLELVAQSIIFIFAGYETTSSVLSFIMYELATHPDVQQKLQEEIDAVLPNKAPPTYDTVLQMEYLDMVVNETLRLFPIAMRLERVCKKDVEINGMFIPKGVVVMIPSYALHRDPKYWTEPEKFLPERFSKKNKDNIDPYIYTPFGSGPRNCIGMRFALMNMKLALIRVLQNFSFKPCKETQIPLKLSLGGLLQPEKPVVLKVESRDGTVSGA
Coagulation factor XI, sequence (P03951 19-387 limits assumed): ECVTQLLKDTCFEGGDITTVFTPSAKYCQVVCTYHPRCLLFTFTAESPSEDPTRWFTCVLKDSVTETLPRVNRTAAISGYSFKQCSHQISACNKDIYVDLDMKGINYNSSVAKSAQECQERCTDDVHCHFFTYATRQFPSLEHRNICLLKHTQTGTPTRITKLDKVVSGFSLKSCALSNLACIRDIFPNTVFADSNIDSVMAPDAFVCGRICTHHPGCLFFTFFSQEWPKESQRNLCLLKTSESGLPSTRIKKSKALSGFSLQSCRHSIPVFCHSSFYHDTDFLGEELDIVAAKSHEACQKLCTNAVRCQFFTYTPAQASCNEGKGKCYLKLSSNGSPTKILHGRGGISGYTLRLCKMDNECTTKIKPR
Coagulation factor XI, sequence (P03951 388-625 limits assumed): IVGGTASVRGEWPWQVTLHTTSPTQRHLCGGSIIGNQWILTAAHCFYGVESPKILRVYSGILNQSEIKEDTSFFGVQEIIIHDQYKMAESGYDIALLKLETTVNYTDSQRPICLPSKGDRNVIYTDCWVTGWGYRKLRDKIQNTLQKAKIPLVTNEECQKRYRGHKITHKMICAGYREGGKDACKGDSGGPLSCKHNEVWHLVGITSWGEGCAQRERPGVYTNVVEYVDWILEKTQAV
Coagulation factor X, sequence (P00742 41-179 limits assumed): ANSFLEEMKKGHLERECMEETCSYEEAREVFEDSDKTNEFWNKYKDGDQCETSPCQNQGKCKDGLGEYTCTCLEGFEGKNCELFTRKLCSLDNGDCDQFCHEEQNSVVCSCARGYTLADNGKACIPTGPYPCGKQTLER
Coagulation factor X, sequence (P00742 235-488 limits assumed): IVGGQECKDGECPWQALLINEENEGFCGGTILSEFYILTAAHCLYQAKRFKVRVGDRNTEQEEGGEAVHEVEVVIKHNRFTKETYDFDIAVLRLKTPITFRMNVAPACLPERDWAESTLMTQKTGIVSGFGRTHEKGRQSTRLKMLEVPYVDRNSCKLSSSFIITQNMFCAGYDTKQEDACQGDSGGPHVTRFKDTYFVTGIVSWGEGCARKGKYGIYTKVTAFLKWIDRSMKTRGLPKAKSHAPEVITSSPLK
Coagulation factor IX, sequence (P00740 47-191 limits assumed): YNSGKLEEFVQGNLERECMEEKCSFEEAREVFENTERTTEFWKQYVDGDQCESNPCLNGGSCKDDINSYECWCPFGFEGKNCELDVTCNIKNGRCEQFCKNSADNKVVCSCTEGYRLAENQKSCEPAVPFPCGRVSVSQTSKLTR
Coagulation factor IX, sequence (P00740 227-461 limits assumed): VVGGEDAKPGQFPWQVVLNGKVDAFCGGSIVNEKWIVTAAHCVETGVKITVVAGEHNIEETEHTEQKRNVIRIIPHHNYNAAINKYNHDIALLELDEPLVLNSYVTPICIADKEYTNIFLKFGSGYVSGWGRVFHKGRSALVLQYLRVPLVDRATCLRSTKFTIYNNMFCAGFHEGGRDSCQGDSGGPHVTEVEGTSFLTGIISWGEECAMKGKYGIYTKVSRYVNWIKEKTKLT

With `CC1=C(CC(=O)NCc2cc(Cl)ccc2CN)C(=O)N(NCc2ccccc2)CC1` the Ratio Ki (Homo sapiens [1]) was > 1000, the Ratio Ki (Homo sapiens [2]) was > 1000 and the Ki (Plasminogen) was > 19 µM. The Ki (Coagulation factor IX) was > 29 µM, the Ki (Serine protease 1) was > 5.4 µM and the IC50 (Rattus norvegicus) was 0.072 µM. The microsomal CLint at 1 µM [3] was 150 µL/min/mg, the IC50 (Cytochrome P450 3A4) was 13 µM and the Ki (Prothrombin) was 0.0005 µM. The IC50 (Plasma) was 0.68 µM, the Ratio Ki (Homo sapiens [4]) was > 1000 and the Ki (Coagulation factor XI) was > 19 µM. For the same molecule, the Ki (Coagulation factor X) was > 17 µM, the Ratio Ki (Homo sapiens [5]) was > 1000 and the Ki [6] was > 33 µM. The Ratio Ki (Homo sapiens [7]) was > 1000 and the Ratio Ki [8] was > 1000.
With `C=O` [FORMALDEHYDE] the Drug metabolism [9] was “Metabolite_Detected”.
For `CC1=C2CC(=O)NCc3cc(Cl)ccc3CNC(=O)OC(C)OC(=O)c3cccc(c3)CNN(CC1)C2=O` (stereo unspecified), the Drug metabolism [10] was “Metabolite_Detected”, the logD at 3 h (physchem) was 2.6 and the Drug metabolism [11] was “Metabolite_Notdetected”. The Drug metabolism [12] was “Metabolite_Detected”, the efflux ratio at 10 µM [13] was 4.8 and the Papp A→B at 10 µM [14] was 45 ×10⁻⁶ cm/s. For the same molecule, the solubility at 24 h [15] was 340 µM (≈ 184 µg/mL) and the Drug metabolism [16] was “Metabolite_Detected”.

Reference: ChEMBL document CHEMBL4425130, “Macrocyclic Prodrugs of a Selective Nonpeptidic Direct Thrombin Inhibitor Display High Permeability, Efficient Bioconversion but Low Bioavailability” (J Med Chem, 2016)
